According to paper PMC4110683 (Chemistry and physics of lipids, 2013):
≈ marks a conversion by molar mass, not a printed value. Like-named read-outs stand apart in the source and are kept apart here.

Tests used:
[1] = system: L. donovani promastigotes; conditions: read-out: IC50 L. donovani promastigotes; ref Carballeira et al., 2012; cited from earlier work
[2] = biological target: PfFabG (Plasmodium falciparum, UniProt Q8I2S7); experiment: biochemical
[3] = system: human colon adenocarcinoma grade II cell line (HT29); experiment: Cytotoxicity to HT29 cells; type: cell-based; conditions: HT-29, read-out: IC50 HT29
[4] = system: P. falciparum K1; experiment: Toxicity to P. falciparum K1 strain; type: cell-based, Plasmodium falciparum
[5] = system: housefly; conditions: in words, ref de Renobales et al., 1986; cited from earlier work
[6] = system: BALB/c murine macrophages; conditions: read-out: Murine macrophages BALB/c IC50; ref Carballeira et al., 2012; cited from earlier work
[7] = biological target: T1, hTopIB (Homo sapiens, UniProt P11387); conditions: read-out: hTopIB EC50; relaxation activity; ref Carballeira et al., 2012; cited from earlier work
T1 sequence (P11387 1-765): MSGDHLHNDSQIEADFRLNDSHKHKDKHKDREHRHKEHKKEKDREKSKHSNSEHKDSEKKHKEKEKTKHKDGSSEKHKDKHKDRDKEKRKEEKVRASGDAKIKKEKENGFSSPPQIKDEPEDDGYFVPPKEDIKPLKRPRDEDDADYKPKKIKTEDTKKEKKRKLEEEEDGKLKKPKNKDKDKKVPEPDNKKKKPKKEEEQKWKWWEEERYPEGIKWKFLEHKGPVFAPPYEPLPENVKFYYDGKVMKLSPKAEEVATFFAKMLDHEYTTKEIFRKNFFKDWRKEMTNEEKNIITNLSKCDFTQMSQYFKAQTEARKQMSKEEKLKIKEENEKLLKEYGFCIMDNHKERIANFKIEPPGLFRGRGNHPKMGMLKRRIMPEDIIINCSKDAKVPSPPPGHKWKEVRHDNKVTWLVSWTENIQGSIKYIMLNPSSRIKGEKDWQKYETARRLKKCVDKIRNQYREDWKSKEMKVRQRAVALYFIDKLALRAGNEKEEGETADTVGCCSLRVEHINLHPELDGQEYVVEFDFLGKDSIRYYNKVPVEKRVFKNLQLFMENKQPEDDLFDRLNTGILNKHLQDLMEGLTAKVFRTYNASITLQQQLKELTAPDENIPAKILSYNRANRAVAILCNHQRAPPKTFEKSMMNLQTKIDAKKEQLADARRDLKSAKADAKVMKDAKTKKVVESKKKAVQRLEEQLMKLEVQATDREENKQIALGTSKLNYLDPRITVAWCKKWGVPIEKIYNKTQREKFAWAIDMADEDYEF

[8] = system: human SH-SY5Y neuroblastoma cell line; experiment: Cytotoxicity to SH-SY5Y neuroblastoma cells; type: cell-based; conditions: 120 h, read-out: IC50 SH-SY5Y neuroblastoma cell line
Outline: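 Human SH-SY5Y neuroblastoma cells were first differentiated with 15 μM all-trans retinoic acid for 5 d. Test compound was then added to the culture medium, and activity was read by sulforhodamine B (SRB) assay.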

[9] = biological target: T2, PfFabZ (Plasmodium falciparum, UniProt Q965D7); experiment: Inhibition of PfFabZ; type: biochemical
T2 sequence (Q965D7 19-230): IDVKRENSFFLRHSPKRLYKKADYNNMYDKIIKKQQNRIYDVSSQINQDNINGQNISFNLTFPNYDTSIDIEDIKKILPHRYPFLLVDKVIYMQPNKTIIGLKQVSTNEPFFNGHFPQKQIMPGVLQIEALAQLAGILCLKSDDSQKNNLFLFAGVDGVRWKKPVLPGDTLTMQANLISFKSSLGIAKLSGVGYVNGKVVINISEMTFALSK

[10] = system: LdTopIB; conditions: read-out: LdTopIB EC50; relaxation activity; ref Carballeira et al., 2012; cited from earlier work
[11] = system: human SH-SY5Y neuroblastoma cells; experiment: LDH release in SH-SY5Y cells; type: cell-based; conditions: 40 μM, 48h, in words
[12] = system: mouse leukaemic monocyte macrophage cell line (RAW 264.7); experiment: Cytotoxicity to RAW 264.7 cells; type: cell-based; conditions: RAW264.7, read-out: IC50 RAW 264.7
[13] = system: caspase-3; experiment: Caspase-3 activation in SH-SY5Y cells; type: cell-based, human; conditions: 40 μM, 48h, in words
[14] = system: M. smegmatis mc^2 155; conditions: ref Morbidoni et al., 2006; cited from earlier work
[15] = system: InhA, the enoyl-ACP reductase; conditions: in words; ref Morbidoni et al., 2006; cited from earlier work
[16] = biological target: T3, PfFabI (Plasmodium falciparum, UniProt Q9BH77); experiment: Inhibition of PfFabI; type: biochemical
T3 sequence (Q9BH77 22-432): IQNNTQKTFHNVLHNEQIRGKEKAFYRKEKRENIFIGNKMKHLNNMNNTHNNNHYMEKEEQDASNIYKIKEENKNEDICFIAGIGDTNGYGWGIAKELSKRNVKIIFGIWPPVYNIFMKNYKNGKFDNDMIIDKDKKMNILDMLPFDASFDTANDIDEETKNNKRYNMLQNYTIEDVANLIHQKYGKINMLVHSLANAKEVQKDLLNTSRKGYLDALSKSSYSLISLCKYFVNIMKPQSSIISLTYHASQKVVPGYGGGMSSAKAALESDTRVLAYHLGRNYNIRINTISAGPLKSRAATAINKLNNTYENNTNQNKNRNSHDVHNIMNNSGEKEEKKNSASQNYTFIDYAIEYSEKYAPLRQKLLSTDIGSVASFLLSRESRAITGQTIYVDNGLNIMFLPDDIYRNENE

[17] = system: Mycobacterium tuberculosis H37Rv; conditions: ref Morbidoni et al., 2006; cited from earlier work

Structure (SMILES): CCCCCCCCCCCCCCCC#CC(=O)O [2-ODA, 2-octadecynoic acid]
- IC50 [1]: 11 µM
- IC50 [2]: 2900 nM
- IC50 [3]: 101.1 ± 0.9 µM
- IC50 ([4]; Plasmodium falciparum, K1, read-out: IC50 P. falciparum K1, Carballeira and Tasdemir, unpublished data): 20 µM
- IC50 ([4]; read-out: IC50 P. falciparum K1, Carballeira and Tasdemir, unpublished data): 21.7 µM
- In vivo incorporation of [1-14C]acetate into fatty acids and hydrocarbons [5]: inhibited
- IC50 [6]: > 100 µM
- EC50 [7]: 34.8 ± 2.3 µM
- IC50 [8]: 26 ± 2 µM
- IC50 [9]: 1000 nM
- EC50 [10]: 5.3 ± 0.7 µM
- LDH release [11]: significant LDH release
- IC50 [12]: 45.5 ± 3.4 µM
- Caspase-3 activation [13]: did not produce any significant caspase-3 activation
- MIC against M. smegmatis mc^2 155 [14]: 4 µM (≈ 1.12 µg/mL)
- Inhibition of InhA [15]: able to inhibit
- IC50 [16]: 1100 nM
- MIC against Mycobacterium tuberculosis H37Rv [17]: 20 to 25 µM
